Structures are written as SMILES. Converted amounts (≈) assume the structure as drawn.

Data set [1] relates to Acinetobacter baumannii. The data set is described as follows: Antibacterial activity against Acinetobacter baumannii by broth dilution assay. It is filed as functional. Summed up:
(§1)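 MIC99 by broth-dilution assay; antibacterial and culture details are in the Supporting Information.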

Data set [2] deals with A549. The data set is described as follows: Cytotoxicity against human A549 cells incubated for 48 hrs by MTT assay. It is filed as cell-based. As to conditions: a549, 48 h.
Data set [3] has as its system Klebsiella pneumoniae. As to the kind of experiment: Antibacterial activity against Klebsiella pneumoniae by broth dilution assay. It is filed as functional. Summed up: as §1
Data set [4] deals with Escherichia coli. As to the kind of experiment: Antibacterial activity against Escherichia coli by broth dilution assay. The format is functional. Summed up: as §1
In data set [5] the test system is Erythrocyte. As to the kind of experiment: Hemolytic activity against human RBC incubated for 1 hr. The format is ADME, cell-based.

Regarding `CC[C@H](C)[C@H](N)C(=O)NCC(=O)O[C@@H]1CC[C@@]2(C)[C@@H](C1)C[C@@H](OC(=O)CNC(=O)[C@@H](N)[C@@H](C)CC)[C@@H]1[C@@H]2C[C@H](OC(=O)CNC(=O)[C@@H](N)[C@@H](C)CC)[C@]2(C)[C@@H]([C@H](C)CCC(=O)OCc3ccccc3)CC[C@@H]12`, the MIC99 in data set [1] was found to be 16 µM (≈ 16.1 µg/mL); in data set [3] it was 16 µM (≈ 16.1 µg/mL); in data set [4], 8 µM (≈ 8.07 µg/mL). Further, the Activity result in data set [2] and in data set [5] was “Toxic” each time.

The values above are taken from ChEMBL document CHEMBL4411332, “Deciphering the Role of Intramolecular Networking in Cholic Acid-Peptide Conjugates on the Lipopolysaccharide Surface in Combating Gram-Negative Bacterial Infections” (J Med Chem, 2019).
